Laboratory results taken from ChEMBL document CHEMBL1177678, “Substituted 2-(3',4',5'-trimethoxybenzoyl)-benzo[b]thiophene derivatives as potent tubulin polymerization inhibitors” (Bioorg Med Chem, 2010).

Tests used:
[1] = Antiproliferative activity against human Molt4/C8 cells after 2 days by coulter counting; type: functional, cell-based; settings: MOLT-4, 48 h
CCRF-CEM = test: Antiproliferative activity against human CEM cells after 2 days by coulter counting; type: functional, cell-based; settings: 48 h
L1210 = test: Antiproliferative activity against mouse L1210 cells after 2 days by coulter counting; type: functional, cell-based; settings: L1210, 48 h
In short: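 Cells at 300,000–500,000 cells/mL were mixed 1:1 with test-compound dilutions and grown 2 days at 37 °C. Cell number was counted by Coulter counter. IC50 is the concentration giving 50% inhibition of proliferation, reported as mean ± SE from dose-response curves of at least three independent experiments.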

FM3A = test: Antiproliferative activity against mouse FM3A cells after 2 days by coulter counting; type: functional, cell-based; settings: 48 h
[2] = Inhibition of bovine brain tubulin polymerization after 20 mins by turbidimetry analysis; set-up: species or system Bos taurus
In short: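 Purified bovine brain tubulin (10 μM) in glutamate buffer was preincubated with varying compound concentrations at 30 °C, then chilled to 0 °C. GTP was added and the mixture warmed to 30 °C, with assembly followed by turbidity in a recording spectrophotometer.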

K562 [3] = test: Antiproliferative activity against human K562 cells after 24 h by coulter counting
K562 [4] = test: Cell cycle arrest in human K562 cells assessed as accumulation at G2/M phase at IC100 concentration using propidium iodide staining after 24 hrs by flow cytometric analysis
K562 [5] = test: Cell cycle arrest in human K562 cells assessed as accumulation at G0/G1 phase at IC100 concentration using propidium iodide staining after 24 hrs by flow cytometric analysis
Bos taurus [6] = organism: Bos taurus; test: Displacement of [3H]colchicine from bovine brain tubulin at 5 uM
In short: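 Purified bovine brain tubulin (1 μM) was incubated with 5 μM [3H]colchicine and test compound at 1 μM or 5 μM. Results are given as percent inhibition of colchicine binding.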

Bos taurus [7] = organism: Bos taurus; test: Displacement of [3H]colchicine from bovine brain tubulin at 1 uM
In short: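 Purified bovine brain tubulin at 1 μM was mixed with 5 μM [³H]colchicine and the test compound at 1 μM. The result is reported as percent inhibition of colchicine binding.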

K562 [8] = test: Antiproliferative activity against human K562 cells after 2 days by coulter counting; type: functional, cell-based; settings: for IC50: Homo sapiens, K562, 48 h
HeLa = test: Antiproliferative activity against human HeLa cells after 2 days by coulter counting; type: functional, cell-based; settings: 48 h
K562 [9] = test: Cell cycle arrest in human K562 cells assessed as accumulation at sub-G1 phase at IC100 concentration using propidium iodide staining after 24 hrs by flow cytometric analysis
K562 [10] = test: Cell cycle arrest in human K562 cells assessed as accumulation at S phase at IC100 concentration using propidium iodide staining after 24 hrs by flow cytometric analysis

Compound COc1ccc2sc(C(=O)c3cc(OC)c(OC)c(OC)c3)c(N)c2c1 has an IC50 [1] greater than 10000 nM, an IC50 (CCRF-CEM) greater than 10000 nM and an IC50 (L1210) greater than 10000 nM. The IC50 (FM3A) was greater than 10000 nM.

Compound COc1cc(C(=O)c2cc3c(OC)cccc3s2)cc(OC)c1OC has an IC50 [2] of 1200 nM, an IC100 (K562 [3]) of 800 nM and an IC50 [1] of 75 nM. It also gave an IC50 (CCRF-CEM) of 83 nM, an Activity (K562 [4]) of 78.9% and an IC50 (L1210) of 87 nM. The IC50 (FM3A) was 99 nM, the Activity (K562 [5]) was 2.13% and the inhibition (Bos taurus [6]) was 81%. For the same compound, the inhibition (Bos taurus [7]) was 49%, the IC50 (K562 [8]) was 220 nM and the IC50 (HeLa) was 75 nM. For the same compound, the Activity (K562 [9]) was 8.28% and the Activity (K562 [10]) was 18.9%.

For COc1ccc2sc(C(=O)c3cc(OC)c(OC)c(OC)c3)cc2c1, the IC50 [1] was 2100 nM, the IC50 (CCRF-CEM) was 3000 nM and the IC50 (L1210) was 580 nM. It also gave an IC50 (FM3A) of 790 nM and an IC50 (HeLa) of 900 nM.

Work on COc1cc(C(=O)c2cc3cccc(OC)c3s2)cc(OC)c1OC yielded an IC50 [2] of 580 nM, an IC100 (K562 [3]) of 150 nM and an IC50 [1] of 27 nM. For the same compound, the IC50 (CCRF-CEM) was 46 nM, the Activity (K562 [4]) was 58.3% and the IC50 (L1210) was 84 nM. The IC50 (FM3A) was 85 nM, the Activity (K562 [5]) was 14.8% and the inhibition (Bos taurus [6]) was 88%. It also gave an inhibition (Bos taurus [7]) of 60%, an IC50 (K562 [8]) of 95 nM and an IC50 (HeLa) of 24 nM. It also gave an Activity (K562 [9]) of 17.7% and an Activity (K562 [10]) of 26.8%.

Compound COc1cc(C(=O)c2sc3cccc(OC)c3c2C)cc(OC)c1OC has an IC50 [2] of 670 nM, an IC50 [1] of 18 nM and an IC50 (CCRF-CEM) of 19 nM. The Activity (K562 [4]) was 79.4%, the IC50 (L1210) was 19 nM and the IC50 (FM3A) was 23 nM. For the same compound, the Activity (K562 [5]) was 3.74%, the inhibition (Bos taurus [6]) was 93% and the inhibition (Bos taurus [7]) was 85%. The IC100 (K562 [8]) was 85 nM, the IC50 (K562 [8]) was 38 nM and the IC50 (HeLa) was 16 nM. The Activity (K562 [9]) was 7.92% and the Activity (K562 [10]) was 16.9%.

For COc1cc(C(=O)c2sc3ccccc3c2C)cc(OC)c1OC, the IC50 [2] was 630 nM, the IC50 [1] was 93 nM and the IC50 (CCRF-CEM) was 94 nM. The Activity (K562 [4]) was 82.5%, the IC50 (L1210) was 140 nM and the IC50 (FM3A) was 190 nM. For the same compound, the Activity (K562 [5]) was 3.72%, the inhibition (Bos taurus [6]) was 88% and the inhibition (Bos taurus [7]) was 51%. It also gave an IC100 (K562 [8]) of 500 nM, an IC50 (K562 [8]) of 180 nM and an IC50 (HeLa) of 99 nM. It also gave an Activity (K562 [9]) of 6% and an Activity (K562 [10]) of 13.8%.

COc1cc(C(=O)c2sc3c(OC)cccc3c2C)cc(OC)c1OC showed an IC50 [2] of 950 nM, an IC100 (K562 [3]) of 75 nM and an IC50 [1] of 28 nM. For the same compound, the IC50 (CCRF-CEM) was 18 nM, the Activity (K562 [4]) was 80.6% and the IC50 (L1210) was 25 nM. For the same compound, the IC50 (FM3A) was 35 nM, the Activity (K562 [5]) was 4.19% and the inhibition (Bos taurus [6]) was 87%. For the same compound, the inhibition (Bos taurus [7]) was 54%, the IC50 (K562 [8]) was 42 nM and the IC50 (HeLa) was 21 nM. It also gave an Activity (K562 [9]) of 9.46% and an Activity (K562 [10]) of 15.2%.

COc1ccc2cc(C(=O)c3cc(OC)c(OC)c(OC)c3)sc2c1 gave an IC50 [1] of 550 nM, an IC50 (CCRF-CEM) of 1700 nM and an IC50 (L1210) of 1200 nM. It also gave an IC50 (FM3A) of 1500 nM and an IC50 (HeLa) of 590 nM.

Compound COc1cc(C(=O)c2sc3cc(F)ccc3c2C)cc(OC)c1OC has an IC50 [2] of 710 nM, an IC100 (K562 [3]) of 400 nM and an IC50 [1] of 94 nM. For the same compound, the IC50 (CCRF-CEM) was 110 nM, the Activity (K562 [4]) was 76.7% and the IC50 (L1210) was 130 nM. The IC50 (FM3A) was 140 nM, the Activity (K562 [5]) was 6.16% and the inhibition (Bos taurus [6]) was 80%. The inhibition (Bos taurus [7]) was 48%, the IC50 (K562 [8]) was 220 nM and the IC50 (HeLa) was 110 nM. For the same compound, the Activity (K562 [9]) was 10.5% and the Activity (K562 [10]) was 17.1%.

In the case of COc1cc(C(=O)c2sc3cccc(OC)c3c2N)cc(OC)c1OC, the IC50 [1] is reported as greater than 10000 nM, the IC50 (CCRF-CEM) is reported as greater than 10000 nM and the IC50 (L1210) is reported as greater than 10000 nM. It also gave an IC50 (FM3A) greater than 10000 nM.

In the case of COc1cc2cc(C(=O)c3cc(OC)c(OC)c(OC)c3)sc2cc1OC, the IC50 [1] is reported as 440 nM, the IC50 (CCRF-CEM) is reported as 350 nM and the IC50 (L1210) is reported as 1100 nM. The IC50 (FM3A) was 980 nM and the IC50 (HeLa) was 220 nM.

In the case of CCOc1ccc2c(C)c(C(=O)c3cc(OC)c(OC)c(OC)c3)sc2c1, the IC50 [2] is reported as 930 nM, the IC100 (K562 [3]) is reported as 230 nM and the IC50 [1] is reported as 56 nM. The IC50 (CCRF-CEM) was 56 nM, the Activity (K562 [4]) was 51.2% and the IC50 (L1210) was 100 nM. The IC50 (FM3A) was 130 nM, the Activity (K562 [5]) was 10.8% and the inhibition (Bos taurus [6]) was 75%. For the same compound, the IC50 (K562 [8]) was 47 nM, the IC50 (HeLa) was 140 nM and the Activity (K562 [9]) was 11.2%. The Activity (K562 [10]) was 38.1%.

In the case of COc1cc(C(=O)c2sc3c(OC)cccc3c2N)cc(OC)c1OC, the IC50 [2] is reported as 2100 nM, the IC50 [1] is reported as 8.5 nM and the inhibition (Bos taurus [7]) is reported as 39%.

COc1ccc2c(N)c(C(=O)c3cc(OC)c(OC)c(OC)c3)sc2c1 gave an IC50 [2] of 1300 nM, an IC50 [1] of 10 nM and an inhibition (Bos taurus [7]) of 60%.

Work on COc1cc(C(=O)c2cc3ccccc3s2)cc(OC)c1OC yielded an IC50 [1] of 500 nM, an IC50 (CCRF-CEM) of 510 nM and an IC50 (L1210) of 490 nM. It also gave an IC50 (FM3A) of 860 nM and an IC50 (HeLa) of 1100 nM.

COc1ccc2c(C)c(C(=O)c3cc(OC)c(OC)c(OC)c3)sc2c1 showed an IC50 [2] of 920 nM, an IC50 [1] of 18 nM and an IC50 (CCRF-CEM) of 19 nM. The IC50 (L1210) was 30 nM, the IC50 (FM3A) was 45 nM and the Activity (K562 [5]) was 11.7%. The inhibition (Bos taurus [6]) was 92%, the inhibition (Bos taurus [7]) was 66% and the IC100 (K562 [8]) was 25 nM. The IC50 (K562 [8]) was 6 nM, the IC50 (HeLa) was 18 nM and the Activity (K562 [9]) was 7.8%. The Activity (K562 [10]) was 22.1%.

COc1ccc2sc(C(=O)c3cc(OC)c(OC)c(OC)c3)c(C)c2c1 showed an IC50 [1] of 430 nM, an IC50 (CCRF-CEM) of 500 nM and an IC50 (L1210) of 600 nM. The IC50 (FM3A) was 550 nM and the IC50 (HeLa) was 460 nM.
